Assay results pooled from the literature.
Each line is one published result; the experiments were not run side by side.
Target: Mitogen-activated protein kinase kinase kinase kinase 4 (MAP4K4, Homo sapiens, UniProt O95819)

CCN1CCN(Cc2ccc(C(=O)Nc3ccc(C)c(Oc4ccc5c(c4)CC(=O)N5)c3)cc2C(F)(F)F)CC1 — remaining binding (binding; competition with immobilised ligand; 1 µM): 88%
Cc1cnc(Nc2ccc(C(=O)N3CCC(N4CCCC4)CC3)cc2)nc1-c1cc2ccccc2s1 — remaining binding (binding; competition with immobilised ligand; 1 µM): 67%
COc1cnc(Nc2cccc(S(N)(=O)=O)c2)nc1N1CCN(c2ccccc2)C(=O)C1 — remaining binding (binding; competition with immobilised ligand; 1 µM): 100%
O=C1CCc2cc(Nc3cc(OC4CCOCC4)c([N+](=O)[O-])cc3Cl)ccc2N1 — remaining binding (cell-free assay; competition with immobilised ligand; 1 µM): 100%
CN(CCCC(F)(F)F)c1nccc(-c2cnn3ncccc23)n1 — remaining binding (binding; 1 µM): 100%
COc1cnc(Nc2cccc(S(N)(=O)=O)c2)nc1N1CCN(c2ccccc2)CC1 — remaining binding (binding; competition with immobilised ligand; 1 µM): 87%
CN(C)c1nccc(-c2cnn3ncccc23)n1 — remaining binding (binding; 1 µM): 87%
C[C@@H](c1ccc(-n2cnc3c(N)ncnc32)cc1)N1CCc2nn(C)c(Cc3ccccc3)c2C1=O — remaining binding (binding; competition with immobilised ligand; 0.1 µM): 97%
C=CC(=O)N1CCC(C(=O)NCC(=O)N2CCN(c3nc(-c4cnc(N)nc4C(F)F)nc(N4CCOCC4)n3)CC2)CC1 — remaining binding (binding; competition with immobilised ligand; 1 µM): 80%
Cc1c(C(=O)O)cc(-c2ccc(C3CCNCC3)cc2)c2ccc(-c3ccc(C(F)(F)F)cc3)cc12 — remaining binding (binding; competition with immobilised ligand; 1 µM): 76%
CC1CCCN1c1nccc(-c2cnn3ncccc23)n1 (stereo not drawn) — remaining binding (binding; 1 µM): 100%
O=C(c1ccc(Nc2ncc(Cl)c(-c3ccc(Cl)s3)n2)cc1)N1CCC(N2CCCC2)CC1 — remaining binding (binding; competition with immobilised ligand; 1 µM): 26%
O=C(NCC1CCOCC1)c1n[nH]cc1NC(=O)c1c(F)cccc1F — remaining binding (binding; competition with immobilised ligand; 1 µM): 91%
CCCOc1ccc([C@H]2[C@H](C(=O)O)[C@@H](c3ccc4c(c3)OCO4)CN2CC(=O)Nc2c(CC)cccc2CC)cc1 — remaining binding (cell-free assay; competition with immobilised ligand; 1 µM): 90%
C[C@H]1CCN(c2nccc(-c3cnn4ncccc34)n2)C1 — remaining binding (binding; 1 µM): 98%
CN(C)c1ncnc(-c2ccc3nc(Nc4cc(CN5CCN(C(=O)CC(F)(F)F)CC5)ccn4)[nH]c3c2)c1Cl — remaining binding (cell-free assay; competition with immobilised ligand; 1 µM): 100%
O=C(c1ccc(Nc2nccc(-c3cc4ccccc4s3)n2)cc1)N1CCC(N2CCCC2)CC1 — remaining binding (binding; competition with immobilised ligand; 1 µM): 40%
CCc1ccccc1C(=O)Nc1n[nH]c2c(C)c(F)c(C3C(C#N)=C(C)N(C)C(C)=C3C#N)cc12 — remaining binding (cell-free assay; competition with immobilised ligand; 1 µM): 100%
N[C@@H]1CCN(c2nccc(-c3cnn4ncccc34)n2)C1 — remaining binding (binding; 1 µM): 100%
FC(F)(F)c1ccc2c(c1)nc(-c1cccnc1)n2C1CC1 — remaining binding (cell-free assay; competition with immobilised ligand; 1 µM): 100%
CN(c1nccc(-c2cnn3ncccc23)n1)C1CC1 — remaining binding (binding; 1 µM): 13%
